From ChEMBL document CHEMBL1773031, “Maklamicin, an antibacterial polyketide from an endophytic Micromonospora sp” (J Nat Prod, 2011) come the findings set out here.

Test [1] relates to MCF7. The test can be described thus: Cytotoxicity against human MCF7 cells after 48 hrs by MTT assay. The test is classed as functional, cell-based. Conditions: MCF7, 48 h. (In general: Formazan colour is commonly taken as a measure of viable cells.)
The subject of test [2] is Micrococcus luteus. Kind of test: Antimicrobial activity against Micrococcus luteus ATCC 9343 after 20 hrs by microplate reader assay. Conditions: ATCC 9343, 20 h. The test is classed as functional. A digest of the protocol: (§1)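 Grown in Mueller Hinton broth on a reciprocal shaker for 20 h at 30 °C, then pelleted and resuspended in saline at 1 × 10^5 cells/mL. The suspension was mixed into fresh broth in 96-well plates with test sample in DMSO. Plates were incubated for 20 h at 30 °C, and growth was read as absorbance at 650 nm.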

In test [3] the test system is Staphylococcus aureus. Kind of test: Antimicrobial activity against Staphylococcus aureus IFO 12732 after 20 hrs by microplate reader assay. The test is classed as functional. Conditions: IFO 12732, 20 h. A digest of the protocol: as §1
Test [4] deals with HeLa. The test can be described thus: Cytotoxicity against human HeLa cells after 48 hrs by MTT assay. The test is classed as functional, cell-based.
Test [5] concerns Candida albicans. The test can be described thus: Antimicrobial activity against Candida albicans IFO 1594 after 20 hrs by microplate reader assay. The test is classed as functional. Conditions: IFO 1594, 20 h. The method, boiled down: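 Yeast Nitrogen Base supplemented with 2% glucose was the medium. Cells were shaken for 20 h at 30 °C, pelleted and resuspended in saline at 1 × 10^5 cells/mL. They were mixed in medium with DMSO sample solution in 96-well plates and incubated for 20 h at 30 °C. Growth was measured as absorbance at 650 nm.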

In test [6] the test system is Enterococcus faecalis. The test can be described thus: Antimicrobial activity against Enterococcus faecalis NBRC 100480 after 20 hrs by microplate reader assay. The test is classed as functional. The note with it: NBRC 100480, 20 h. The method, boiled down:
as §1

Test [7] relates to Bacillus subtilis. The test can be described thus: Antimicrobial activity against Bacillus subtilis PCI219 after 20 hrs by microplate reader assay. The test is classed as functional. The note with it: PCI219, 20 h. A digest of the protocol:
as §1

In test [8] the test system is Bacillus cereus. Kind of test: Antimicrobial activity against Bacillus cereus NBRC 15305 after 20 hrs by microplate reader assay. The test is classed as functional. Conditions: NBRC 15305, 20 h. A digest of the protocol: as §1
The subject of test [9] is Escherichia coli. Kind of test: Antimicrobial activity against Escherichia coli NIH-JC2 after 20 hrs by microplate reader assay. Conditions: NIH-JC2, 20 h. The test is classed as functional. A digest of the protocol: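 The E. coli preculture was grown in Mueller Hinton broth, shaken for 20 h at 30 °C, centrifuged and suspended in saline at 1 × 10^5 cells/mL. The suspension was combined in broth with sample dissolved in DMSO. Incubation was 20 h at 37 °C, with absorbance at 650 nm read on a microplate reader.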

The structures appear in SMILES notation. Converted amounts (≈) assume the structure as drawn.

In the case of `C[C@H]1CC[C@@H]2[C@H](C=C[C@H]3[C@H](C)/C=C/C[C@]4(C)C=C(CO)[C@H](C[C@@H](C)O)C[C@]45OC(=O)C(=C5O)C(=O)[C@@]23C)C1` [MAKLAMICIN], the IC50 (usually the point on the concentration scale where inhibition reaches its midpoint) stood at 34 µM in test [1] and 17 µM in test [4]. The MIC (usually the lowest concentration that inhibits growth of the organism) in test [2] stood at 0.2 µg/mL (≈ 0.381 µM); in test [3], 13 µg/mL (≈ 24.8 µM); in test [5], 50 µg/mL (≈ 95.3 µM); in test [6], 13 µg/mL (≈ 24.8 µM); in test [7], 1.7 µg/mL (≈ 3.24 µM); in [8], 6.5 µg/mL (≈ 12.4 µM). In test [9], the MIC was greater than 50 µg/mL.

As to `CN(C)[C@@H]1C(O)=C(C(N)=O)C(=O)[C@@]2(O)C(O)=C3C(=O)c4c(O)cccc4[C@@](C)(O)[C@H]3C[C@@H]12.Cl` [TETRACYCLINE HYDROCHLORIDE], the MIC in test [2] amounted to 0.1 µg/mL; in test [3] it was 0.05 µg/mL; in test [6] it was 0.2 µg/mL; in test [7], 0.05 µg/mL; in [8], 1.5 µg/mL; in test [9], 0.8 µg/mL.
